{"source": "paper PMC8640995", "about": "(ACS Chemical Neuroscience, 2021)", "key": {"[1]": {"assay_type": "in vivo, Wistar rats", "settings": "for area under the curve, brain time–activity curve: 60 min scan; for area under the curve, brain time–activity curve / SUVmax brain: n = 2"}, "P2Y12R [2]": {"target": "T1, P2Y12R (Rattus norvegicus, UniProt Q9EPX4)", "T1 sequence (Q9EPX4 whole entry)": "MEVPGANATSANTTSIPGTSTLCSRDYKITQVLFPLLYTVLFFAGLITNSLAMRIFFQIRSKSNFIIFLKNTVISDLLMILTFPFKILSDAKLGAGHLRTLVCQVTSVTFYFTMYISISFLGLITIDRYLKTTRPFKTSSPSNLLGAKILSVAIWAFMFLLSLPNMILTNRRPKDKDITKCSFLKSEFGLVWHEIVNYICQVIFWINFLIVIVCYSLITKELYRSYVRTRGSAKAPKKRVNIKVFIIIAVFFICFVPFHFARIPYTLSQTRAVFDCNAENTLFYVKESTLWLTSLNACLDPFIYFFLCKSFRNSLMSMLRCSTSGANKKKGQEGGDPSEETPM", "assay_type": "in vivo, Wistar rats", "summary_of_the_method": "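Male Wistar rats (12–15 weeks, 250–350 g) under isoflurane anesthesia; n = 4 per group. Both groups received tariquidar 15 mg/kg iv. The blocking group also received unlabeled test compound 5 mg/kg together with the tariquidar. The 18F tracer (10–25 MBq) was given iv via tail vein, followed immediately by a dynamic PET scan. Whole-brain ROI time–activity curves were expressed as SUV, mean ± standard deviation.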"}, "P2Y12R [3]": {"target": "T1, P2Y12R", "experiment": "in vitro autoradiography on rat brain sections using [18F]3", "assay_type": "binding", "summary_of_the_method": "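Flash-frozen rat brain sections (10 μm) were prewashed 15 min in 50 mM Tris-HCl pH 7.4 and air-dried. They were then incubated 30 min with 18F tracer (0.1 MBq·mL–1) in 50 mM Tris-HCl/3% BSA pH 7.4, with or without P2Y12R inhibitor at 1 μM. Sections were washed twice for 1 min in cold 5 mM Tris-HCl (4 °C), dipped in ice-cold water and dried, then exposed to a phosphor screen for 10 min. Whole-brain ROI binding was expressed as % of no-inhibitor binding; n = 3.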"}, "human P2Y12R": {"target": "human P2Y12R", "settings": "human P2Y12R-transfected HEK cells; cited from earlier work"}, "[4]": {"settings": "previously determined using the same method; cited from earlier work"}, "[5]": {"settings": "previously reported biodistribution data, 5 and 15 min post-injection; cited from earlier work"}, "[6]": {"settings": "baseline, after the initial perfusion peak, iv"}, "[7]": {"settings": "efflux transporter blocking with tariquidar"}}, "note": "Like-named read-outs stand apart in the source and are kept apart here.", "data": [{"smiles": "CCCc1cc2c(N3CCn4c(nnc4C(F)(F)F)C3)nc(OCC[18F])nc2s1", "note": "[[^18F]3, 2-(2-[^18F]Fluoroethoxy)-6-propyl-4-(3-(trifluoromethyl)-5,6-dihydro-[1,2,4]triazolo[4,3-a]pyrazin-7(8H)-yl)thieno[2,3-d]pyrimidine]", "values": [{"measurement": "area under the curve, brain time–activity curve", "setting": "[1]; baseline", "result": "4.4 ± 0.1"}, {"measurement": "SUVmax brain", "setting": "[1]; [6]", "result": 0.2}, {"measurement": "SUVmax brain", "setting": "[1]; efflux transporter blocking with tariquidar 15 mg/kg iv", "result": 1.0}, {"measurement": "area under the curve, brain time–activity curve", "setting": "[1]; [7]", "result": "27.6 ± 1.1"}, {"measurement": "area under the curve, whole brain time–activity curve", "setting": "P2Y12R [2]; baseline: tariquidar + tracer, n = 4", "result": "24.1 ± 0.5"}, {"measurement": "area under the curve, whole brain time–activity curve", "setting": "P2Y12R [2]; blocking: tariquidar + unlabeled 3 (5 mg/kg) and tracer, n = 4, p = 0.04", "result": "20.6 ± 0.7"}, {"measurement": "selective and specific binding", "setting": "P2Y12R [3]", "result": "approximately 70%"}]}, {"smiles": "CCCc1cc2c(N3CCn4c(nnc4C(F)(F)F)C3)nc(OCCF)nc2s1", "note": "[compound 3, 2-(2-Fluoroethoxy)-6-propyl-4-(3-(trifluoromethyl)-5,6-dihydro-[1,2,4]triazolo[4,3-a]pyrazin-7(8H)-yl)thieno[2,3-d]pyrimidine]", "values": [{"measurement": "efflux transporter substrate behavior", "setting": "[1]; rats, tariquidar blocking of P-glycoprotein and breast cancer resistance protein", "result": "strong substrate for efflux transporters"}, {"measurement": "Ki", "setting": "human P2Y12R", "result": 0.3, "unit": "nM"}, {"measurement": "blocking efficiency of [18F]3 binding", "setting": "P2Y12R [3]; inhibitor co-incubated at 1 μM, n = 3", "result": "about 70%"}]}, {"smiles": "CCc1cc2c(N3CCN(C(=O)c4ccc(-c5ccccc5)cc4)CC3)nc(N3CCNC(=O)C3)nc2s1", "note": "[compound 2, 4-(4-(4-([1,1′-Biphenyl]-4-carbonyl)piperazin-1-yl)-6-ethylthieno[2,3-d]pyrimidin-2-yl)piperazin-2-one]", "values": [{"measurement": "Ki", "setting": "human P2Y12R", "result": 9, "unit": "nM"}]}, {"smiles": "CCOC(=O)c1cc(C#N)c(N2CC(N[11C](=O)NS(=O)(=O)c3ccc(Cl)s3)C2)nc1C", "note": "[[^11C]1, Ethyl 6-(3-(3-((5-Chlorothiophen-2-yl)sulfonyl)[^11C]ureido)azetidin-1-yl)-5-cyano-2-methylnicotinate]", "values": [{"measurement": "area under the curve, brain time–activity curve", "setting": "[1]; baseline", "result": "3.8 ± 0.7"}, {"measurement": "SUVmax brain", "setting": "[1]; [6]", "result": 0.1}, {"measurement": "area under the curve, brain time–activity curve", "setting": "[1]; [7]", "result": "5.2 ± 0.2"}, {"measurement": "log D7.4", "setting": "[4]", "result": "1.93 ± 0.02"}, {"measurement": "%ID/g in rat brain", "setting": "[5]", "result": "< 0.1", "unit": "%ID/g"}]}]}
